This note sets out measurements from publication PMC8480316 (Chemical Science, 2021).

Where a SMILES comes first, the peptide text is derived from it. Bridges are numbered along the chain shown (N, C = ends). The star is where a group is joined. βGlc = OC[C@H]1O[C@@H](*)[C@H](O)[C@@H](O)[C@@H]1O

In data set [1] the target is toll-like receptor 4 (TLR4) (Homo sapiens, UniProt O00206). The format is binding. Particulars: ELISA, result in words. The method, boiled down: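 Antagonism of LPS–TLR4 binding measured by ELISA, read as optical density at 450 nm. Each sample was run as four parallel experiments, with OD reported as mean ± standard deviation. IC50 values were derived from dose–response curves.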
For orientation: ELISA stands for enzyme-linked immunosorbent assay.

A further data set has as its system carboxypeptidase Y. Nature of the data set: carboxypeptidase Y-treatment experiments. Particulars: 28 °C for 12 h, pH 6.0. In kind it is in vitro ADME.
Another data set can be described thus: thermal stability assay. In kind it is physicochemical. The settings on record: heating experiments, 95 °C for 3 h.

Sequence of toll-like receptor 4 (TLR4) (O00206 24-839): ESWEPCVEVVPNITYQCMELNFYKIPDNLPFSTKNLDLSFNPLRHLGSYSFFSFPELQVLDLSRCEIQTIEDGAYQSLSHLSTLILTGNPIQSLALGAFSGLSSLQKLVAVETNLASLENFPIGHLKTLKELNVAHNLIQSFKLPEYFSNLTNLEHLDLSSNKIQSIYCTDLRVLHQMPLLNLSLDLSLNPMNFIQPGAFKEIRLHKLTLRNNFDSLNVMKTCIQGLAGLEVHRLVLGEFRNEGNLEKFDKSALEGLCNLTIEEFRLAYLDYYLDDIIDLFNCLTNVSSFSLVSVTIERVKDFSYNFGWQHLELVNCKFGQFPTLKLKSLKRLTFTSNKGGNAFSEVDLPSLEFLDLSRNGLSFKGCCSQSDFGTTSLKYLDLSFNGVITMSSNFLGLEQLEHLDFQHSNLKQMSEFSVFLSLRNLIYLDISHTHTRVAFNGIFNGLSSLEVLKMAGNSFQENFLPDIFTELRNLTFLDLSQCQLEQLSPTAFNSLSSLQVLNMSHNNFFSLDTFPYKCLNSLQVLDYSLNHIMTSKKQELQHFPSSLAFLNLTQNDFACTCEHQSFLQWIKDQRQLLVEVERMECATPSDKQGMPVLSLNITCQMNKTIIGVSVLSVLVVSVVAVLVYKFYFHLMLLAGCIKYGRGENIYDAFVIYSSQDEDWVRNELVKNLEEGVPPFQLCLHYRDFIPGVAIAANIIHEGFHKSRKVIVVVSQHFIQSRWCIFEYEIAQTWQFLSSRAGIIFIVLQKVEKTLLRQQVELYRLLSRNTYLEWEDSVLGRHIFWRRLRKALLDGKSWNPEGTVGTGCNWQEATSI
Sequence of toll-like receptor 4 (TLR4) (Q9Y6Y9 17-160 partner limits assumed): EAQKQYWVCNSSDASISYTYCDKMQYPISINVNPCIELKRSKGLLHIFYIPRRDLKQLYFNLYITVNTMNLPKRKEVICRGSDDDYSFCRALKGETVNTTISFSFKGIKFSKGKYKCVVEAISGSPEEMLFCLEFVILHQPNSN

As for `CC[C@H](C)[C@@H]1NC(=O)[C@H](C(C)C)NC(=O)[C@H](C(C)C)NC(=O)[C@H](CC(C)C)NC(=O)C[C@@H](C(=O)N[C@@H](Cc2c[nH]c3ccccc23)C(=O)N[C@@H](CC(N)=O)C(=O)N[C@@H](C)C(=O)N2CCC[C@H]2C(=O)NCC(=O)N[C@@H](Cc2c[nH]c3ccccc23)C(=O)N[C@@H](Cc2ccc(O[C@@H]3O[C@H](CO)[C@@H](O)[C@H](O)[C@H]3O)cc2)C(=O)O)NC(=O)[C@H](C)NC(=O)[C@H](CCC(N)=O)NC(=O)[C@H](C(C)C)NC1=O` [compound 20, stlassin F15Y-I] (LVVIVQADWNAPGWY(βGlc)-OH; lactam N-8), the “antagonistic (inhibitory) activity against the binding of LPS to TLR4” value in data set [1] is on record as “comparable inhibitory activities to stlassin (1)”.
As to stlassin I4C [compound 21], the “antagonistic (inhibitory) activity against the binding of LPS to TLR4” value in data set [1] is given as “comparable inhibitory activities to stlassin (1)”.
Turning to stlassin V2C/A11C [compound 18], in the data set on carboxypeptidase Y, the proteolytic stability entry was “similarly high stability to that of 1”. In the data set “thermal stability assay”, the thermal stability result is reported as “similarly high stability to that of 1”.
